# How the values were obtained:
# [1] = tested on: HCT-116; experiment: Cytotoxicity against human HCT116 cells after 72 hrs; format: functional, cell-based; settings: HCT-116, 72 h
# In short: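 Cells seeded at 5 × 10³ per well in growth medium, cultured 24 h, then given compound in DMSO (under 0.1% final). After 72 h incubation, resazurin added for 2 h and fluorescence read (excitation 560 nm). IC50 taken as concentration reducing cell growth by 50% after 72 h treatment.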
# [2] = Inhibition of sheep brain tubulin microtubule assembly by turbidimetry assay; set-up: species or system Ovis aries
# In short: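 Sheep brain tubulin purified by two assembly–disassembly cycles, about 2–3 mg/mL in 0.1 M MES, 0.5 mM MgCl2, 1 mM EGTA, 1 mM GTP, pH 6.6. Compounds in DMSO; incubation 10 min at 37 °C, then 5 min at 0 °C. Assembly followed continuously by turbidity at 350 nm at 37 °C.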
Structure (SMILES),IC50 ([2]; read-out: IC50) [µM],IC50 [2],IC50 [1] [µM]
COc1ccc(/C=C(/c2ccc(OC)c(O)c2)c2cc(OC)c(OC)c(OC)c2)cc1O,8.5,–,5
COc1ccc(/C=C(/c2ccc(OC)cc2)c2cc(OC)c(OC)c(OC)c2Br)cc1,–,Not Active,> 10
C=C(c1ccc(OC)c(O)c1)c1cc(OC)c(OC)c(OC)c1,2.1,–,0.002
COc1ccc(/C=C\c2cc(OC)c(OC)c(OC)c2)cc1O [COMBRETASTATIN A4],–,–,0.002
COc1ccc(/C=C(/c2ccc(C)cc2)c2cc(OC)c(OC)c(OC)c2)cc1O,–,Not Active,3
COc1ccc(/C(=C\c2cc(OC)c(OC)c(OC)c2)c2cc(OC)c(OC)c(OC)c2)cc1,–,Not Active,> 10
COc1ccc(/C(=C/c2ccc(OC)c(O[Si](C)(C)C(C)(C)C)c2)c2cc(OC)c(OC)c(OC)c2Br)cc1,–,Not Active,> 10
COc1ccc(/C(=C/c2ccc(OC)c(O)c2)c2cc(OC)c(OC)c(OC)c2)cc1,7.8,–,> 10

# Continued, in another order:
IC50 ([2]; read-out: IC50) [µM],IC50 [2],Structure (SMILES),IC50 [1] [µM]
8,–,COc1ccc(/C=C(/c2ccc(OC)cc2)c2cc(OC)c(OC)c(OC)c2)cc1,> 10
8.1,–,COc1ccc(/C=C(\c2ccc(OC)cc2)c2cc(OC)c(OC)c(OC)c2)cc1,> 10
–,Not Active,COc1ccc(/C=C(\c2cc(OC)c(OC)c(OC)c2)c2ccc3ccccc3c2)cc1O,8
–,Not Active,COc1ccc(/C=C(/c2ccc(OC)c(F)c2)c2cc(OC)c(OC)c(OC)c2)cc1O,8
8,–,COCOc1cc(/C=C(/c2ccc(OC)c(OCOC)c2)c2cc(OC)c(OC)c(OC)c2Br)ccc1OC,> 10
–,Not Active,COc1ccc(/C(=C\c2cc(OC)c(OC)c(OC)c2)c2cc(OC)c(OC)c(OC)c2)c(Br)c1,> 10
